From ChEMBL document CHEMBL3244357, “Biologically oriented organic sulfur chemistry. 15. Organic disulfides and related substances. 41. Inhibition of the fungal pathogen Histoplasma capsulatum by some organic disulfides” (J Med Chem, 1977)
Values after ≈ are worked out from the molar mass of the structure shown. Active and inactive are the calls of the source. No cut-off for these calls is given here.

What was measured:
Histoplasma capsulatum [1] = assay: Antifungal activity against Histoplasma capsulatum infected in x-irradiated mouse assessed as prolongation of lifetime at 50 mg/kg, sc bid administered on day 0, 1 and 2 post infection; assay type: functional; settings: route subcutaneous
How it was run: (§1)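 Mice infected with H. capsulatum were dosed sc at 0 and 4 h postinfection on days 0, 1 and 2, six doses in total. Read-out was % extension of lifetime beyond untreated controls. Amphotericin B, dosed the same way, served as positive control.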

Histoplasma capsulatum [2] = assay: Antifungal activity against Histoplasma capsulatum infected in x-irradiated mouse assessed as prolongation of lifetime at 13 mg/kg, sc bid administered on day 0, 1 and 2 post infection; assay type: functional; settings: route subcutaneous; how it was run: as §1
Histoplasma capsulatum [3] = assay: Antifungal activity against Histoplasma capsulatum infected in x-irradiated mouse assessed as prolongation of lifetime at 25 mg/kg, sc bid administered on day 0, 1 and 2 post infection; assay type: functional; settings: route subcutaneous; how it was run: as §1
Histoplasma capsulatum [4] = assay: Antifungal activity against Histoplasma capsulatum 26 by agar dilution assay; assay type: functional
How it was run: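 In vitro MIC against H. capsulatum strain 26 by standard agar dilution. Amphotericin B was run as the standard in each test.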

Mus musculus [5] = assay: Toxicity in ip dosed mouse; assay type: organism-based; settings: in vivo
Mus musculus [6] = assay: Toxicity in mouse at 50 mg/kg, sc bid; assay type: organism-based; parameters: dose 50 mg/kg, route subcutaneous; settings: in vivo
Histoplasma capsulatum [7] = assay: Antifungal activity against Histoplasma capsulatum infected in x-irradiated mouse assessed as prolongation of lifetime at 6 mg/kg, sc bid administered on day 0, 1 and 2 post infection; assay type: functional; settings: route subcutaneous; how it was run: as §1
Candida albicans [8] = assay: Antifungal activity against Candida albicans by disk-plate assay; assay type: functional, organism-based
Candida albicans [9] = assay: Antifungal activity against Candida albicans infected in mouse; assay type: functional, organism-based
Histoplasma capsulatum [10] = assay: Antifungal activity against Histoplasma capsulatum infected in x-irradiated mouse assessed as prolongation of lifetime at 40 mg/kg, sc bid administered on day 0, 1 and 2 post infection; assay type: functional; settings: route subcutaneous; how it was run: as §1
Histoplasma capsulatum [11] = assay: Antifungal activity against Histoplasma capsulatum infected in x-irradiated mouse assessed as prolongation of lifetime at 10 mg/kg, sc bid administered on day 0, 1 and 2 post infection; assay type: functional; settings: route subcutaneous; how it was run: as §1
Histoplasma capsulatum [12] = assay: Antifungal activity against Histoplasma capsulatum infected in x-irradiated mouse assessed as prolongation of lifetime at 20 mg/kg, sc bid administered on day 0, 1 and 2 post infection; assay type: functional; settings: route subcutaneous; how it was run: as §1

Row | SMILES | Activity (Histoplasma capsulatum [1]) [%] | Activity (Histoplasma capsulatum [2]) [%] | Activity (Histoplasma capsulatum [3]) [%] | MIC (Histoplasma capsulatum [4]) [µg/mL] | Activity (Mus musculus [5]) [g/kg] | further results
1 | Cc1ccc(SSCC(=O)O)cc1 | 0 | 17 | -6 | 20 (≈ 93.3 µM) | – | –
2 | CN(C)C(=S)SSc1ccccc1C(=O)O | – | – | – | < 1 | 0.1 | –
3 | COc1ccc(CSSCCCCS(=O)[O-])cc1.[Na+] | 9 | -2 | -19 | 20 | – | –
4 | C[C@@H]1[C@H](O)[C@@H](C)/C=C/C=C/C=C/C=C/C=C/C=C/C=C/[C@H](O[C@@H]2O[C@H](C)[C@@H](O)[C@H](N)[C@@H]2O)C[C@@H]2O[C@](O)(C[C@@H](O)C[C@@H](O)[C@H](O)CC[C@@H](O)C[C@@H](O)CC(=O)O[C@H]1C)C[C@H](O)[C@H]2C(=O)O [AMPHOTERICIN B] | 70 | – | 58 | 0.0625 (≈ 0.0676 µM) | – | –
5 | S=C(SSC(=S)N1CCOCC1)N1CCOCC1 | – | 5 | 5 | 40 (≈ 123 µM) | – | Activity (Mus musculus [6]): Toxic; Activity (Histoplasma capsulatum [7]): 5%
6 | COc1ccc(C(=S)SSc2ccc(C)cc2)cc1 | -2 | 2 | 7 | 20 (≈ 65.3 µM) | – | –
7 | Cc1ccc(SSCCN)cc1.Cl | 9 | 4 | 0 | > 20 | – | –
8 | CN(C)C(=S)SSc1ccc(Cl)cc1 | 11 | -14 | 13 | 5 (≈ 19 µM) | 1 | Activity (Candida albicans [8]): Active; Activity (Candida albicans [9]): inactive
9 | CCCCCCCCCCN1CCSSC1=S | – | – | – | > 10 | 0.1 | –
10 | CCSSC(=S)N1CCOCC1 | – | 5 | 5 | 10 (≈ 44.8 µM) | – | Activity (Mus musculus [6]): Toxic; Activity (Histoplasma capsulatum [7]): 5%
11 | S=C(SSc1ccccc1)N1CCOCC1 | – | 11 | 9 | 40 (≈ 147 µM) | – | Activity (Mus musculus [6]): Toxic; Activity (Histoplasma capsulatum [7]): 5%
12 | S=C1SSCCN1CCCCC1CCCCC1 | – | – | – | 10 (≈ 34.5 µM) | 0.1 | –
13 | CC(C)(C)SSC(=S)N1CCOCC1 | – | – | – | > 40 | – | Activity (Histoplasma capsulatum [10]): 11%; Activity (Histoplasma capsulatum [11]): -4%; Activity (Histoplasma capsulatum [12]): 5%
14 | O=C(O)c1ccccc1SSC(=S)N1CCOCC1 | -7 | -2 | -5 | > 10 | 0.1 | –
15 | Cc1ccc(SSCCCCS(=O)[O-])cc1.[Na+] | -21 | 15 | -6 | 20 | – | –
16 | Cc1ccc(SSC(=S)N2CCOCC2)cc1 | 9 | 5 | 0 | 40 (≈ 140 µM) | – | –
